Laboratory results published in ChEMBL document CHEMBL1128234, “Isothiocyanate-substituted benzyl ether opioid receptor ligands derived from 6 beta-naltrexol” (J Med Chem, 1995).

Legend:
[1] = biological target: Kappa-type opioid receptor (Cavia porcellus) (UniProt P41144); test: Irreversible binding affinity at Opioid receptor kappa 1 was evaluated as % of control specific binding remaining washed at concentration of 42 (nM) using [3H]U-69593 radioligand
Procedure, shortened: (§1)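 Diluted guinea pig brain homogenate is exposed to ligand for 60 min at 25 °C; protected samples are first preincubated 15 min at 37 °C with 1 naloxone. Washed samples are diluted in ice-cold Tris pH 7.4, spun at 10000g for 15 min at 4 °C, then resuspended and incubated 15 min at 37 °C, twice. Read-out is standard radioligand binding, expressed as % of recovery-sample specific binding. Test ligands run in triplicate; reference averaged over three assays.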

[2] = biological target: Mu-type opioid receptor (Cavia porcellus) (UniProt P97266); test: Irreversible binding affinity at mu-receptor was evaluated as % of control specific binding remaining washed at concentration of 5 (nM) using [3H]-DAMGO radioligand
Chain of Mu-type opioid receptor (Cavia porcellus) (P97266 whole entry): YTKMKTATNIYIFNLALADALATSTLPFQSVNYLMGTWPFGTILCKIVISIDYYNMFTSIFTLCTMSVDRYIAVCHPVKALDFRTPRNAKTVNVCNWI
Procedure, shortened: (§2)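 Guinea pig brain homogenate (less cerebellum) in 0.05 M Trizma pH 7.4, diluted 1:60. It was incubated with ligand 60 min at 25 °C, then diluted in ice-cold buffer and centrifuged 10000g. Washed samples were resuspended in buffer, incubated 15 min at 37 °C and recentrifuged. Binding used 1.0 nM [3H]DAMGO for 60 min at 25 °C, with filtration and counting. Nonspecific binding was set with 10 µM naloxone. Triplicates; % specific binding was taken relative to recovery controls.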

[3] = biological target: Mu-type opioid receptor (Cavia porcellus) (UniProt P97266); test: Irreversible binding affinity at mu-receptor was evaluated as % of control specific binding remaining unwashed at concentration of 2.5 (nM) using [3H]DAMGO radioligand; procedure, shortened: as §1
[4] = biological target: Kappa-type opioid receptor (Cavia porcellus) (UniProt P41144); test: Irreversible binding affinity at Opioid receptor kappa 1 was evaluated as % of control specific binding remaining protected at concentration of 30 (nM) using [3H]U-69593 radioligand; procedure, shortened: as §1
[5] = biological target: Mu-type opioid receptor (Cavia porcellus) (UniProt P97266); test: Irreversible binding affinity at mu-receptor was evaluated as % of control specific binding remaining protected at concentration of 5 (nM) using [3H]-DAMGO radioligand; procedure, shortened: as §1
[6] = biological target: Kappa-type opioid receptor (Cavia porcellus) (UniProt P41144); test: Irreversible binding affinity at Opioid receptor kappa 1 was evaluated as % of control specific binding remaining protected at concentration of 42 (nM) using [3H]U-69593 radioligand; procedure, shortened: as §1
[7] = biological target: Mu-type opioid receptor (Cavia porcellus) (UniProt P97266); test: Irreversible binding affinity at mu-receptor was evaluated as % of control specific binding remaining washed at concentration of 2.5 (nM) using [3H]DAMGO radioligand; procedure, shortened: as §2
[8] = biological target: Kappa-type opioid receptor (Cavia porcellus) (UniProt P41144); test: Irreversible binding affinity at Opioid receptor kappa 1 was evaluated as % of control specific binding remaining unwashed at concentration of 30 (nM) using [3H]U-69593 radioligand; procedure, shortened: as §1
[9] = biological target: Kappa-type opioid receptor (Cavia porcellus) (UniProt P41144); test: Irreversible binding affinity at Opioid receptor kappa 1 was evaluated as % of control specific binding remaining washed at concentration of 30 (nM) using [3H]U-69593 radioligand; procedure, shortened: as §1
[10] = biological target: Mu-type opioid receptor (Cavia porcellus, UniProt P97266); test: Inhibitory concentration was determined against Opioid receptor mu 1 using [3H]- DAMGO radioligand
Chain of Mu-type opioid receptor (P97266 whole entry): as above
Procedure, shortened: (§3)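 Guinea pig brain (minus cerebellum) homogenate in 0.05 M Tris pH 7.4, diluted 1:60 (0.8-1.5 mg protein/ml). Ligand tested in duplicate at nine concentrations; 60 min at 25 °C. Nonspecific binding defined with naloxone. Filtration, ice-cold buffer rinse, scintillation counting.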

[11] = biological target: Mu-type opioid receptor (Cavia porcellus) (UniProt P97266); test: Irreversible binding affinity at mu-receptor was evaluated as % of control specific binding remaining unwashed at concentration of 5 (nM) using [3H]DAMGO radioligand; procedure, shortened: as §2
[12] = biological target: Kappa-type opioid receptor (Cavia porcellus, UniProt P41144); test: Inhibitory concentration against Opioid receptor kappa 1 using [3H]- U-69,593 radioligand; procedure, shortened: as §3
Chain of Kappa-type opioid receptor (P41144 whole entry): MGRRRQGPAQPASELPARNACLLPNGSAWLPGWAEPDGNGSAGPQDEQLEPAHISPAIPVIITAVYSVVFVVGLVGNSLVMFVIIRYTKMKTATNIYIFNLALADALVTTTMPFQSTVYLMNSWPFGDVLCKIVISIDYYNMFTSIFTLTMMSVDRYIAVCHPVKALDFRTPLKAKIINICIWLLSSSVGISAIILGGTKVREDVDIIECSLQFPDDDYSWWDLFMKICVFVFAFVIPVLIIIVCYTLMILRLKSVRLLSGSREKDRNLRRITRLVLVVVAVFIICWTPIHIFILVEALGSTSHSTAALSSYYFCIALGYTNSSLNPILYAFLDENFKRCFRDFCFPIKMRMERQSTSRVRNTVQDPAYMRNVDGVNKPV

[13] = biological target: Mu-type opioid receptor (Cavia porcellus) (UniProt P97266); test: Irreversible binding affinity at mu-receptor was evaluated as % of control specific binding remaining protected at concentration of 2.5 (nM) using [3H]DAMGO radioligand; procedure, shortened: as §1
[14] = biological target: Kappa-type opioid receptor (Cavia porcellus) (UniProt P41144); test: Irreversible binding affinity at Opioid receptor kappa 1 was evaluated as % of control specific binding remaining unwashed at concentration of 42 (nM) using [3H]U-69593 radioligand; procedure, shortened: as §1
[15] = biological target: Opioid receptors; mu/kappa/delta; test: Inhibitory concentration was determined against Opioid receptors using [3H]- bremazocine radioligand; format: protein assay, Cavia porcellus; procedure, shortened: as §3
[16] = biological target: Kappa-type opioid receptor (Cavia porcellus) (UniProt P41144); test: Irreversible binding affinity at Opioid receptor kappa 1 was evaluated as % of control specific binding remaining protected at concentration of 20 (nM) using [3H]U-69593 radioligand; procedure, shortened: as §1
[17] = biological target: Kappa-type opioid receptor (Cavia porcellus) (UniProt P41144); test: Irreversible binding affinity at Opioid receptor kappa 1 was evaluated as % of control specific binding remaining washed at concentration of 20 (nM) using [3H]U-69593 radioligand; procedure, shortened: as §1
[18] = biological target: Kappa-type opioid receptor (Cavia porcellus) (UniProt P41144); test: Irreversible binding affinity at Opioid receptor kappa 1 was evaluated as % of control specific binding remaining unwashed at concentration of 20 (nM) using [3H]U-69593 radioligand; procedure, shortened: as §1
[19] = biological target: Mu-type opioid receptor (Cavia porcellus) (UniProt P97266); test: Irreversible binding affinity at mu-receptor was evaluated as % of control specific binding remaining washed at concentration of 30 (nM) using [3H]DAMGO radioligand; procedure, shortened: as §2
[20] = biological target: Kappa-type opioid receptor (Cavia porcellus) (UniProt P41144); test: Irreversible binding affinity at Opioid receptor kappa 1 was evaluated as % of control specific binding remaining protected at concentration of 40 (nM) using [3H]U-69593 radioligand; procedure, shortened: as §1
[21] = biological target: Kappa-type opioid receptor (Cavia porcellus) (UniProt P41144); test: Irreversible binding affinity at Opioid receptor kappa 1 was evaluated as % of control specific binding remaining washed at concentration of 40 (nM) using [3H]U-69593 radioligand; procedure, shortened: as §1
[22] = biological target: Mu-type opioid receptor (Cavia porcellus) (UniProt P97266); test: Irreversible binding affinity at mu-receptor was evaluated as % of control specific binding remaining unwashed at concentration of 50 (nM) using [3H]DAMGO radioligand; procedure, shortened: as §2
[23] = biological target: Mu-type opioid receptor (Cavia porcellus) (UniProt P97266); test: Irreversible binding affinity at mu-receptor was evaluated as % of control specific binding remaining unwashed at concentration of 30 (nM) using [3H]DAMGO radioligand; procedure, shortened: as §2
[24] = biological target: Kappa-type opioid receptor (Cavia porcellus) (UniProt P41144); test: Irreversible binding affinity at Opioid receptor kappa 1 was evaluated as % of control specific binding remaining unwashed at concentration of 40 (nM) using [3H]U-69593 radioligand; procedure, shortened: as §1
[25] = biological target: Mu-type opioid receptor (Cavia porcellus) (UniProt P97266); test: Irreversible binding affinity at mu-receptor was evaluated as % of control specific binding remaining protected at concentration of 50 (nM) using [3H]DAMGO radioligand; procedure, shortened: as §1
[26] = biological target: Mu-type opioid receptor (Cavia porcellus) (UniProt P97266); test: Irreversible binding affinity at mu-receptor was evaluated as % of control specific binding remaining washed at concentration of 50 (nM) using [3H]DAMGO radioligand; procedure, shortened: as §2
[27] = biological target: Mu-type opioid receptor (Cavia porcellus) (UniProt P97266); test: Irreversible binding affinity at mu-receptor was evaluated as % of control specific binding remaining protected at concentration of 30 (nM) using [3H]DAMGO radioligand; procedure, shortened: as §1

Chain of Kappa-type opioid receptor (Cavia porcellus) (P41144 whole entry): as above

| Structure (SMILES) | Control [4] [%] | Control [8] [%] | Control [9] [%] | IC50 [10] [nM] | IC50 [12] [nM] | IC50 [15] [nM] | Control [16] [%] | Control [17] [%] | Control [18] [%] | other results |
| --- | --- | --- | --- | --- | --- | --- | --- | --- | --- | --- |
| Oc1ccc2c3c1O[C@H]1[C@H](OCc4ccccc4N=C=S)CC[C@@]4(O)C(C2)N(CC2CC2)CCC314 (stereo partly specified) | 55 | 36 | 35 | 0.8 | 8.2 | 8.8 | – | – | – | Control [1]: 21%; Control [2]: 15%; Control [3]: 47%; Control [5]: 36%; Control [6]: 40%; Control [7]: 40%; Control [11]: 7%; Control [13]: 68%; Control [14]: 13% |
| Oc1ccc2c3c1O[C@H]1[C@H](OCc4cccc(CN=C=S)c4)CC[C@@]4(O)C(C2)N(CC2CC2)CCC314 (stereo partly specified) | 73 | 22 | 58 | 19 | 6 | 24 | 94 | 68 | 56 | – |
| Oc1ccc2c3c1O[C@H]1[C@@H](O)CC[C@@]4(O)[C@@H](C2)N(CC2CC2)CC[C@]314 | – | – | – | 1.1 | 2.6 | – | – | – | – | – |
| Oc1ccc2c3c1O[C@H]1[C@H](OCc4ccc(CN=C=S)cc4)CC[C@@]4(O)C(C2)N(CC2CC2)CCC314 (stereo partly specified) | – | – | – | 11 | 7.4 | 21 | 95 | 68 | 61 | Control [19]: 56%; Control [20]: 64%; Control [21]: 58%; Control [22]: 22%; Control [23]: 59%; Control [24]: 32%; Control [25]: 60%; Control [26]: 58%; Control [27]: 67% |
